Where a name gives a salt, the structure may show the parent alone. The source made the active and inactive calls. The calls are words filed in the database; no cut-off is given here.
How the values were obtained:
[1] = tested on: Nucleic Acid; assay: Ratio of drug level from striatum to cortex of Sprague-Dawley rat at 4.5 +/- 3.6 nM after 35 mins by autoradiographic analysis in presence of dopamine D2/3 receptor antagonist raclopride
How it was run: (§1)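 Rat brain slice autoradiography with 10 μM raclopride co-incubated to define nonspecific binding. Slices were preincubated 15 min at rt in Tris buffer (5 mM KCl, 2 mM CaCl2, 2 mM MgCl2, 120 mM NaCl, pH 7.4). They were then exposed 35 min at 37 °C to radioligand at about 5 nM, washed ice-cold, and imaged on phosphor screens for 6–10 h with striatal and reference-region ROIs.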

[2] = tested on: Nucleic Acid; assay: Ratio of drug level from striatum to cerebellum of Sprague-Dawley rat at 4.5 +/- 3.6 nM after 35 mins by autoradiographic analysis in presence of dopamine D2/3 receptor antagonist raclopride; type: nucleic-acid assay; how it was run: as §1
[3] = tested on: Nucleic Acid; assay: Ratio of drug level from striatum to cortex of Sprague-Dawley rat at 4.5 +/- 3.6 nM after 35 mins by autoradiographic analysis; type: ADME, tissue-based
How it was run: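 In vitro autoradiography on rat brain slices. Slices were preincubated 15 min at rt in 50 mM Tris-HCl, 5 mM KCl, 2 mM CaCl2, 2 mM MgCl2, 120 mM NaCl, pH 7.4. They were then incubated 35 min at 37 °C with radioligand at about 5 nM, washed in ice-cold buffer and dipped in water. Phosphor screens were exposed 6–10 h, with manual striatal and reference-region ROIs. Values are mean SD over slides from n experiments.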

[4] = tested on: Nucleic Acid; assay: Ratio of drug level from striatum to cortex of Sprague-Dawley rat at […] after 35 mins by autoradiographic analysis in presence of dopamine D2/3 receptor antagonist raclopride
[5] = tested on: Nucleic Acid; assay: Ratio of drug level from striatum to cerebellum of Sprague-Dawley rat at […] after 35 mins by autoradiographic analysis in presence of dopamine D2/3 receptor antagonist raclopride; type: nucleic-acid assay
[6] = tested on: Nucleic Acid; assay: Ratio of drug level from striatum to cortex of Sprague-Dawley rat at […] after 35 mins by autoradiographic analysis; type: ADME, tissue-based
[7] = tested on: Nucleic Acid; assay: Ratio of drug level from striatum to cerebellum of Sprague-Dawley rat at […] after 35 mins by autoradiographic analysis; type: ADME, nucleic-acid assay
[8] = tested on: Nucleic Acid; assay: Ratio of drug level from striatum to cortex of Sprague-Dawley rat at […] after 35 mins by autoradiographic analysis in presence of GTP; type: ADME, tissue-based
[9] = Lipophilicity, log D of the compound; type: physicochemical; settings: octanol/water
How it was run: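 Shake-flask LogD of the [18F]-labelled tracer. Activity left on the HLB cartridge was eluted with n-octanol. The eluate was vortexed 5 min at rt with an equal volume of 1 M phosphate buffer, pH 7.4, then centrifuged at 17 000g for 10 min. Organic and aqueous aliquots were gamma-counted and corrected for intact-tracer fraction by radio-TLC. Each run was in duplicate, and the mean was taken from ≥2 independent experiments.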

[10] = tested on: Nucleic Acid; assay: Ratio of drug level from striatum to cerebellum of Sprague-Dawley rat at […] after 35 mins by autoradiographic analysis in presence of GTP; type: ADME, nucleic-acid assay
[11] = target: T1, D(2) dopamine receptor (Homo sapiens, UniProt P14416); assay: Agonist activity at human dopamine D2L receptor expressed in HEK293 cells assessed as inhibition of forskolin-induced cAMP accumulation after 30 mins by LANCE assay; type: functional, cell-based
[12] = target: D(1B) dopamine receptor (Homo sapiens, UniProt P21918); assay: Displacement of [3H]SCH23390 from human dopamine D5 receptor transfected in HEK293 cells after 2 hrs by scintillation counting analysis; type: cell-based
[13] = target: T2, D(4) dopamine receptor (Homo sapiens, UniProt P21917); assay: Displacement of [3H]spiperone from human dopamine D4 receptor transfected in HEK293 cells after 2 hrs by scintillation counting analysis; type: cell-based
T2 sequence (P21917 whole entry): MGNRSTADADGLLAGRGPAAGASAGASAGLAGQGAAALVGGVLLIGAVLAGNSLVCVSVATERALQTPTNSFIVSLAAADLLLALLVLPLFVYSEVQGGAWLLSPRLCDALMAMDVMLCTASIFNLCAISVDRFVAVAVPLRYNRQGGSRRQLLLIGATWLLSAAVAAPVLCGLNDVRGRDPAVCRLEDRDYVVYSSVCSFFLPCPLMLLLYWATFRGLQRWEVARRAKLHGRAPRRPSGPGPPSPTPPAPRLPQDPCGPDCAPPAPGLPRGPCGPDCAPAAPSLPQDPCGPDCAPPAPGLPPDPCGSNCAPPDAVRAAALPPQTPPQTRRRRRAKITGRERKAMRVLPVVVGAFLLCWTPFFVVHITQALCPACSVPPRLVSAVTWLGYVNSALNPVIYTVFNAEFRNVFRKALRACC

[14] = target: D(3) dopamine receptor (Homo sapiens, UniProt P35462); assay: Displacement of [3H]spiperone from human dopamine D3 receptor transfected in HEK293 cells after 2 hrs by scintillation counting analysis; type: cell-based
[15] = target: T1, D(2) dopamine receptor; assay: Displacement of [3H]spiperone from low-affinity state of human dopamine D2S receptor transfected in HEK293 cells after 2 hrs by scintillation counting analysis; type: cell-based
[16] = target: T1, D(2) dopamine receptor; assay: Displacement of [3H]spiperone from low-affinity state of human dopamine D2L receptor transfected in HEK293 cells after 2 hrs by scintillation counting analysis; type: cell-based
[17] = target: D(1A) dopamine receptor (Homo sapiens, UniProt P21728); assay: Displacement of [3H]SCH23390 from human dopamine D1 receptor transfected in HEK293 cells after 2 hrs by scintillation counting analysis; type: cell-based
[18] = organism: Homo sapiens; assay: Selectivity ratio of Ki for human dopamine D1-like receptor to Ki for human dopamine D2-like receptor
[19] = target: T1, D(2) dopamine receptor; assay: Displacement of [3H]spiperone from high-affinity state of human dopamine D2L receptor transfected in HEK293 cells after 2 hrs by scintillation counting analysis; type: cell-based
[20] = tested on: Nucleic Acid; assay: Ratio of drug level from striatum to cerebellum of Sprague-Dawley rat at 5.8 +/- […] after 35 mins by autoradiographic analysis in presence of GTP; type: ADME, nucleic-acid assay; settings: in vitro
[21] = tested on: Nucleic Acid; assay: Ratio of drug level from striatum to cortex of Sprague-Dawley rat at 5.8 +/- […] after 35 mins by autoradiographic analysis in presence of dopamine D2/3 receptor antagonist raclopride; settings: in vitro
[22] = tested on: Nucleic Acid; assay: Ratio of drug level from striatum to cerebellum of Sprague-Dawley rat at 5.8 +/- […] after 35 mins by autoradiographic analysis in presence of dopamine D2/3 receptor antagonist raclopride; type: nucleic-acid assay; settings: in vitro
[23] = tested on: Nucleic Acid; assay: Ratio of drug level from striatum to cortex of Sprague-Dawley rat at 5.8 +/- […] after 35 mins by autoradiographic analysis; type: ADME, tissue-based; settings: in vitro
[24] = tested on: Nucleic Acid; assay: Ratio of drug level from striatum to cerebellum of Sprague-Dawley rat at 5.8 +/- […] after 35 mins by autoradiographic analysis; type: ADME, nucleic-acid assay; settings: in vitro
[25] = tested on: Nucleic Acid; assay: Ratio of drug level from striatum to cortex of Sprague-Dawley rat at 5.8 +/- […] after 35 mins by autoradiographic analysis in presence of GTP; type: ADME, tissue-based; settings: in vitro
[26] = target: D(2) dopamine receptor (Rattus norvegicus, UniProt P61169); assay: Displacement of dopamine/[3-H]domperidone from high-affinity state of rat D2L receptor
Chain of D(2) dopamine receptor (Rattus norvegicus, UniProt P61169) (P61169 whole entry): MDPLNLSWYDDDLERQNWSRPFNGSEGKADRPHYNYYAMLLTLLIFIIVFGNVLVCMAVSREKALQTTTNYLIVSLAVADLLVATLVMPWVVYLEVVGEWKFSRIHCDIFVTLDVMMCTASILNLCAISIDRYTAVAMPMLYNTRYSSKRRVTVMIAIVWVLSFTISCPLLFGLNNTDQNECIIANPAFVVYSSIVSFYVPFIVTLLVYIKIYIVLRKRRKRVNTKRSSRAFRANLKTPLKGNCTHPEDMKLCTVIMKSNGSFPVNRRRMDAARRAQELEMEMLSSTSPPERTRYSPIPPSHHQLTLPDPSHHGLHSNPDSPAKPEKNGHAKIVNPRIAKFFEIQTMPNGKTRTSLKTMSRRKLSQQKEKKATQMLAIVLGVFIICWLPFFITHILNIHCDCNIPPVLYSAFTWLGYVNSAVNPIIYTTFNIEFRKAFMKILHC

Chain of D(3) dopamine receptor (P35462 whole entry): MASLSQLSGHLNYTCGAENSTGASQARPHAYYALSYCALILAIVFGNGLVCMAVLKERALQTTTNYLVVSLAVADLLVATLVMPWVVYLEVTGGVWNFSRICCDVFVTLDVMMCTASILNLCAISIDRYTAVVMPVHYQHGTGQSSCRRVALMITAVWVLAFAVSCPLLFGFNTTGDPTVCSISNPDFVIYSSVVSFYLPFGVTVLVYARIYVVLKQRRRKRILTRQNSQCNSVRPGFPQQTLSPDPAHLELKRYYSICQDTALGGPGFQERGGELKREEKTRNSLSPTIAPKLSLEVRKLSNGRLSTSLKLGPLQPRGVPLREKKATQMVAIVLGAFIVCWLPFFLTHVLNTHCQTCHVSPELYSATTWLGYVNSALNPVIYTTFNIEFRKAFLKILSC
Chain of D(1A) dopamine receptor (P21728 whole entry): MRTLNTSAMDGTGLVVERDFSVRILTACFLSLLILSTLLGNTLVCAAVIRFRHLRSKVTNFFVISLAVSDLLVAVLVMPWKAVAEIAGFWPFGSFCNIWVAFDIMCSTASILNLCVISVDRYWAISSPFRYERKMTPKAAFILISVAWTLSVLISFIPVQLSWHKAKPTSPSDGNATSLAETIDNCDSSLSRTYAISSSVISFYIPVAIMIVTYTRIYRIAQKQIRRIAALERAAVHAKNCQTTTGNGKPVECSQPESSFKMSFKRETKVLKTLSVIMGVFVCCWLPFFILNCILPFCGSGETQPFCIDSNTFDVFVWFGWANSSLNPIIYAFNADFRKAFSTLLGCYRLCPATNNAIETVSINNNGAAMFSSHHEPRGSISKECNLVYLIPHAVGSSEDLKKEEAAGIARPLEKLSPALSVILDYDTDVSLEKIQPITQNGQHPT
T1 sequence (P14416 whole entry): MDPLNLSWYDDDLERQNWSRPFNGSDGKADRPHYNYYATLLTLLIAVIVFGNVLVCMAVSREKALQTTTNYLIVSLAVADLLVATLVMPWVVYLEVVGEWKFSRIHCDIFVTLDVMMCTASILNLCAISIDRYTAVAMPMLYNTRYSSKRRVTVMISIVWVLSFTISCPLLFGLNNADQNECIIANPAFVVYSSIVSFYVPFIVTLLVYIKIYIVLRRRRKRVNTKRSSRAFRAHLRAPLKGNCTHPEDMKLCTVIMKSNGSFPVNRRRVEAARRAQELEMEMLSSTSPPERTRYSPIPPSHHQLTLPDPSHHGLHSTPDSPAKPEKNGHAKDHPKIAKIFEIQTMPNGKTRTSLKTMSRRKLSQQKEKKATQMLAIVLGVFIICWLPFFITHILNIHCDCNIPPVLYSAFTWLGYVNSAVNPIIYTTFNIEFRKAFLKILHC
Chain of D(1B) dopamine receptor (P21918 whole entry): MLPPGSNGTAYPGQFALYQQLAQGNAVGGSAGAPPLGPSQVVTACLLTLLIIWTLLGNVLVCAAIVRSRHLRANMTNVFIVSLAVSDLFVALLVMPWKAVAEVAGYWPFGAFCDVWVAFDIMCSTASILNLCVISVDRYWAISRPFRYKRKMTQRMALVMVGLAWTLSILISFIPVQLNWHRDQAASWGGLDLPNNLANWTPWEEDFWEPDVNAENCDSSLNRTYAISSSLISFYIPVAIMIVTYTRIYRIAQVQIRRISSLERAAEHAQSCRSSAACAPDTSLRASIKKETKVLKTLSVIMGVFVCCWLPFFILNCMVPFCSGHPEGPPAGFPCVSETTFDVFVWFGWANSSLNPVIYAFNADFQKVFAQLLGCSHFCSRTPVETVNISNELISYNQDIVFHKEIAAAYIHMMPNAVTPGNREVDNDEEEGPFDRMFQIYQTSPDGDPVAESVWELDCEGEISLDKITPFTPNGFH

Row | EC50 [11] [nM] | Ki ([12]; read-out: Ki) [nM] | Ki ([13]; read-out: Ki) [nM] | Ki ([14]; read-out: Ki) [nM] | Ki ([14]; read-out: pKi (converted)) [nM] | Ki ([15]; read-out: Ki) [nM] | Ki ([16]; read-out: Ki) [nM] | Ki ([16]; read-out: pKi (converted)) [nM] | Ki ([17]; read-out: Ki) [nM] | Ki ([17]; read-out: pKi (converted)) [nM] | Ratio Ki [18] | Ki ([12]; read-out: pKi (converted)) [nM] | Structure (SMILES) | further results
1 | – | – | – | – | – | – | – | – | – | – | – | – | Oc1ccc2c(c1)O[C@@H](CNCc1ccc(OCCCC[18F])cc1)CC2 | Ratio [1]: 1.05; Ratio [2]: 1.04; Ratio [3]: 1.16; Ratio [4]: 1.03; Ratio [5]: 1.1; Ratio [6]: 1.68; Ratio [7]: 1.85; Ratio [8]: 1.13; logD [9]: 2.45; Ratio [10]: 1.2
2 | 1.58 | 3480 | 9.7 | 23 | 21.9 | 131 | 80.5 | 66.1 | 3960 | 3890 | > 100 | – | Oc1ccc2c(c1)O[C@@H](CNCCN1CCN(c3ccc(I)cc3)CC1)CC2 | –
3 | – | – | – | 1.79 | 1.66 | 166 | 51.2 | 29.5 | 436 | 417 | > 100 | – | Oc1ccc2c(c1)O[C@@H](CNCc1ccccc1I)CC2 | Ki ([15]; read-out: pKi (converted)): 83.2 nM; Ki ([19]; read-out: Ki): 0.68 nM; Ki ([19]; read-out: pKi (converted)): 0.162 nM
4 | – | – | 1.59 | 13.9 | 5.62 | – | – | – | 8670 | 8130 | – | 3550 | Oc1ccc2c(c1)O[C@@H](CNCc1ccc(I)cc1)CC2 | Ki ([13]; read-out: pKi (converted)): 1.55 nM
5 | – | – | – | – | – | – | – | – | – | – | – | – | Oc1ccc2c(c1)O[C@@H](CNCCN1CCN(c3ccc(OCC[18F])cc3)CC1)CC2 | Ratio [20]: 1.67; Ratio [21]: 1.2; Ratio [22]: 1.65; Ratio [23]: 1.9; Ratio [24]: 2.64; logD [9]: 1.48; Ratio [25]: 1.48
6 | 0.0316 | 4640 | 0.97 | 7.87 | 2.88 | 30.8 | 72.9 | 33.9 | 4290 | 3890 | > 100 | 4570 | Oc1ccc2c(c1)O[C@@H](CNCc1cccc(I)c1)CC2 | Ki ([15]; read-out: pKi (converted)): 28.8 nM; Ki ([19]; read-out: Ki): 2.06 nM; Ki ([19]; read-out: pKi (converted)): 1.02 nM
7 | – | – | – | 33 | – | 452 | 156 | 145 | 1160 | – | > 100 | – | Oc1ccc2c(c1)O[C@@H](CNCc1ccccc1OCCCCF)CC2 | –
8 | – | – | – | – | – | – | – | – | – | – | – | – | CCCN1CCO[C@@H]2c3cc(O)ccc3CC[C@H]21 [NAXAGOLIDE HYDROCHLORIDE] | Ki [26]: 0.6 nM
9 | – | 19700 | 131 | 39.4 | 37.2 | – | – | – | – | – | > 100 | – | Oc1ccc2c(c1)O[C@@H](CN1CCN(c3ccc(OCCF)cc3)CC1)CC2 | Ki ([13]; read-out: pKi (converted)): 47.9 nM; inhibition [15]: inactive; inhibition [16]: inactive; inhibition [19]: inactive; inhibition [17]: inactive
10 | – | 17800 | 14.3 | 24.2 | – | – | – | – | 46500 | – | > 100 | 17400 | Oc1ccc2c(c1)O[C@@H](CN1CCN(c3ccc(I)cc3)CC1)CC2 | inhibition [15]: inactive; inhibition [16]: inactive; inhibition [19]: inactive
11 | – | 3830 | – | – | – | – | – | – | 7250 | – | – | 3720 | Oc1ccc2c(c1)O[C@@H](CNCc1ccccc1)CC2 | –
12 | 0.158 | 9700 | 27.7 | 10 | 8.71 | 252 | 235 | 219 | – | – | > 100 | – | Oc1ccc2c(c1)O[C@@H](CNCCN1CCN(c3ccc(OCCF)cc3)CC1)CC2 | Ki ([13]; read-out: pKi (converted)): 22.9 nM; Ki ([15]; read-out: pKi (converted)): 234 nM; Ki ([19]; read-out: Ki): 6.67 nM; Ki ([19]; read-out: pKi (converted)): 5.01 nM; inhibition [17]: inactive
13 | 0.398 | 2890 | 32.1 | 12.1 | – | 92.7 | 80.5 | 61.7 | 6910 | 6610 | > 100 | 2450 | Oc1ccc2c(c1)O[C@@H](CNCc1ccc(OCCCCF)cc1)CC2 | Ki ([15]; read-out: pKi (converted)): 91.2 nM; Ki ([19]; read-out: Ki): 5.6 nM
14 | 0.0501 | 27700 | 5.7 | 547 | 19.1 | – | – | – | 10900 | 10500 | – | 2750 | CCCCCCNC[C@H]1CCc2ccc(O)cc2O1 | Ki ([13]; read-out: pKi (converted)): 5.01 nM

From ChEMBL document CHEMBL3112461, “Synthesis and characterization of a novel series of agonist compounds as potential radiopharmaceuticals for imaging dopamine D₂/₃ receptors in their high-affinity state” (J Med Chem, 2014)
